This is an account of results in ChEMBL document CHEMBL3392987, “Novel synthetic coumarins that targets NF-κB in Hepatocellular carcinoma” (Bioorg Med Chem Lett, 2015).

The source made the active and inactive calls. The rule behind the calls is not given here.

The test system of data set [1] is HepG2. Put plainly: Cytotoxicity against human HepG2 cells after 24 to 72 hrs by MTT assay. Format: functional, cell-based. In outline:
(§1)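 HepG2 cells plated in triplicate and treated with a range of compound concentrations. MTT assay run after 24, 48 and 72 h. Data given as mean ± SD of triplicates, with p <0.05 flagged.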

The test system of data set [2] is HepG2. The data set can be described thus: Induction of apoptosis in human HepG2 cells assessed as PARP cleavage after 12 to 48 hrs by MTT assay. The class given is functional, cell-based. The following applies: in the assay text read “by Western blotting” for “by MTT assay”. The method, boiled down: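 HepG2 cells treated with compound over a time course. Whole-cell extract (30 µg protein) resolved on 10% SDS–PAGE; membrane cut by molecular weight, probed for PARP, then probed for β-actin on the same blots as loading control.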

For data set [3], the target named is T1, Nuclear factor NF-kappa-B complex (Homo sapiens) (UniProt Q00653+P19838+Q04206). The data set can be described thus: Inhibition of NF-kappaB in human HepG2 cell extract assessed as reduction in C-Myc expression at 50 uM after 12 to 48 hrs by Western blotting. The class given is cell-based. In outline:
(§2)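 HepG2 cells treated with 50 µM compound over a time course. Whole-cell extract (30 µg protein) resolved on 10% SDS–PAGE; membrane cut by molecular weight and probed for cyclin D1, Bcl-2, survivin or C-Myc. Blots stripped and reprobed for β-actin as loading control. Representative of two independent experiments.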

The next data set has as its system PLC-PRF-5. The data set can be described thus: Cytotoxicity against human PLC/PRF/5 cells by MTT assay. Format: functional, cell-based.
Data set [4] has as its target T1, Nuclear factor NF-kappa-B complex (Homo sapiens). The data set can be described thus: Inhibition of NF-kappaB in human HepG2 cell extract assessed as reduction in survivin expression at 50 uM after 12 to 48 hrs by Western blotting. The class given is cell-based. The method, boiled down: as §2
The subject of a further data set is Huh-7. The data set can be described thus: Cytotoxicity against human HuH7 cells by MTT assay. The class given is functional, cell-based.
Data set [5] has as its target T1, Nuclear factor NF-kappa-B complex (Homo sapiens). The data set can be described thus: Inhibition of NF-kappaB DNA binding activity in human HepG2 cell nuclear extract at 50 uM by ELISA-based DNA binding assay. The following applies: TDE = time-dependent effect. The class given is protein-complex assay. In outline:
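HepG2 cells treated with 50 µM compound over a time course, then nuclear extracts prepared. Extract protein (5 µg) tested in an ELISA-based TransAM NF-κB DNA-binding kit. Representative of two independent experiments.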

Data set [6] deals with HepG2. Put plainly: Cytotoxicity against human HepG2 cells at 5 to 15 uM by MTT assay. The class given is functional, cell-based. The following applies: TDE = time-dependent effect. In outline:
as §1

For data set [7], the system named is HepG2. Put plainly: Antiinvasive activity in CXCL12-induced human HepG2 cells at 50 uM after 8 hrs by in vitro migration assay.
In data set [8] the test system is HepG2. The data set can be described thus: Antiinvasive activity in CXCL12-induced human HepG2 cells at 50 uM after 8 hrs by matrigel invasion assay.
The target in data set [9] is T1, Nuclear factor NF-kappa-B complex (Homo sapiens). Put plainly: Inhibition of NF-kappaB in human HepG2 cell extract assessed as reduction in cyclin D1 expression at 50 uM after 12 to 48 hrs by Western blotting. The class given is cell-based. The method, boiled down: as §2
Data set [10] is described as follows: Cytotoxicity against human LO2 cells at 50 uM after 72 hrs by MTT assay. Format: cell-based. The note with it: l02, 72 h.
Data set [11] addresses T1, Nuclear factor NF-kappa-B complex (Homo sapiens). The data set can be described thus: Inhibition of NF-kappaB in human HepG2 cell extract assessed as reduction in MMP12 expression at indicated concentrations by Western blotting.
Data set [12] has the same target. The data set can be described thus: Inhibition of NF-kappaB in human HepG2 cell extract assessed as reduction in Bcl-2 expression at 50 uM after 12 to 48 hrs by Western blotting. Format: cell-based. The method, boiled down: as §2

T1 sequence (P19838 whole entry, looked up): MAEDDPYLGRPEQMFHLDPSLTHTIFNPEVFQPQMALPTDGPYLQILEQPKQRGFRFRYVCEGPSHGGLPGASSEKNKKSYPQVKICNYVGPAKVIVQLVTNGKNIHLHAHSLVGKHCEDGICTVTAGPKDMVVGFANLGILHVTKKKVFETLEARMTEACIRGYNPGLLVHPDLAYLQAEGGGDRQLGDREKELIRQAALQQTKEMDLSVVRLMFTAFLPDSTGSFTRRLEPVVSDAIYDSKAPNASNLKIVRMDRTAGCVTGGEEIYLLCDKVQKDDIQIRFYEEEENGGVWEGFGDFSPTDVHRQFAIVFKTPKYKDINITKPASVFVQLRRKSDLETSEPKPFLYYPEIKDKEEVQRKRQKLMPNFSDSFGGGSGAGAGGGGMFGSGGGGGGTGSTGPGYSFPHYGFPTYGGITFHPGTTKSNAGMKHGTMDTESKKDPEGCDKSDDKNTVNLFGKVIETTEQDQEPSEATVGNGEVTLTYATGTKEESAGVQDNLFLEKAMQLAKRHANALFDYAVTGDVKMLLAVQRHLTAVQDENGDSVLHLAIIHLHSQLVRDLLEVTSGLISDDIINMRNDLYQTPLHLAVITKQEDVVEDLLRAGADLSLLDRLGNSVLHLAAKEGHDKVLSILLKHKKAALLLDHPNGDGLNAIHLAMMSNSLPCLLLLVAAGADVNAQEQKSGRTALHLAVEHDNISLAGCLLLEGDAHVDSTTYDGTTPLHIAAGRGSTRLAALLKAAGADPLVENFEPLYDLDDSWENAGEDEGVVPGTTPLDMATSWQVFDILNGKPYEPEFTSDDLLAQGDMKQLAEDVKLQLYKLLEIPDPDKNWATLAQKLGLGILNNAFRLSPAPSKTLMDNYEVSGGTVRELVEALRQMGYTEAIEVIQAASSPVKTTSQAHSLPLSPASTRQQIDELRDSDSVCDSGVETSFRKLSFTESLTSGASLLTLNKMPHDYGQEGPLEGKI
T1 sequence (Q00653 whole entry, looked up): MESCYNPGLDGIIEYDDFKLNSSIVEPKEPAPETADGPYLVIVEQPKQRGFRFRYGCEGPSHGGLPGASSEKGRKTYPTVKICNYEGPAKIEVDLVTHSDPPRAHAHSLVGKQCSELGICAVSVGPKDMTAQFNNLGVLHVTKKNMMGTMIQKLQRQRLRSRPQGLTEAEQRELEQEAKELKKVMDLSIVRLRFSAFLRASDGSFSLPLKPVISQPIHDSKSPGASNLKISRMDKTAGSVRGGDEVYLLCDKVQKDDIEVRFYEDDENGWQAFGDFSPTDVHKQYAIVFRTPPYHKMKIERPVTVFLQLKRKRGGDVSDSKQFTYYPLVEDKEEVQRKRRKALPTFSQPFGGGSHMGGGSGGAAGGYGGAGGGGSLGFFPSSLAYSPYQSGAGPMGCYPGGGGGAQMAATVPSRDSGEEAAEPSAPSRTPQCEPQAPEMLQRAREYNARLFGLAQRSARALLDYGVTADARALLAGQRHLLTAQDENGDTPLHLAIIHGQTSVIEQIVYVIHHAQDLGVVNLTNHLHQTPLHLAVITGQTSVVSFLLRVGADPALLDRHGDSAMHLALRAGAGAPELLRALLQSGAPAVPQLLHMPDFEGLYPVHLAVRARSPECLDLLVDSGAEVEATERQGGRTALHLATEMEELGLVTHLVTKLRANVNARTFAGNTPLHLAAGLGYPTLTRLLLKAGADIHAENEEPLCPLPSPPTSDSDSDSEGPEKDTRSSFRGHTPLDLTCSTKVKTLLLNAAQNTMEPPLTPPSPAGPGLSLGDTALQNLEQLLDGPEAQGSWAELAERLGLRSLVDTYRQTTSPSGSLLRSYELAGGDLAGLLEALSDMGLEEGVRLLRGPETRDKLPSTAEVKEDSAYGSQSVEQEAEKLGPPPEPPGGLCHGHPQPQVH
T1 sequence (Q04206 whole entry, looked up): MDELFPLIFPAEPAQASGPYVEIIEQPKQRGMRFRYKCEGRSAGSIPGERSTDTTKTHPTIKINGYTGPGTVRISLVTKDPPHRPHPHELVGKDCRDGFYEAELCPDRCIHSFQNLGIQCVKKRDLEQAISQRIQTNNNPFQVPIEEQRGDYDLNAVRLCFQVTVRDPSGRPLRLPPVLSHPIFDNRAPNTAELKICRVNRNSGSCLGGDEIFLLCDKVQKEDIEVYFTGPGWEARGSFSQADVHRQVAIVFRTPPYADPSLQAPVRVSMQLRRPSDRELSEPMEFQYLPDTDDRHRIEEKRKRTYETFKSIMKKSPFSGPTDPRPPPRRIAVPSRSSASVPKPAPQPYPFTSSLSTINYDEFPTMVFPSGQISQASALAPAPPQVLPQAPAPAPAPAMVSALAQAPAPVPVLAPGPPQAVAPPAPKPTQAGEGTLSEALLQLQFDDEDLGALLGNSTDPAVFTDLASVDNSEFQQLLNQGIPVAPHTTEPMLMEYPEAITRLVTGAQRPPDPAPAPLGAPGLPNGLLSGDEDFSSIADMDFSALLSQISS

In the data set with HepG2 [1], `Cc1cc(C)c2c(CSC(=S)N(C)C)cc(=O)oc2c1` gave an IC50 of 62.8 µM.

On to `CCOC(=O)Nc1ccc2c(CSC(=S)N3CCCC3)cc(=O)oc2c1`, for which the outcome (in the data set on HepG2 [2]; in data set [3]; in data set [4]; in the data set with HepG2 [7]; with HepG2 [8]; in data set [9]) was Active. For the same compound, the outcome in data set [11] and in [12] was Active. For the same compound, the Activity entry in the data set with PLC-PRF-5 was “Dose-dependent effect”; in the data set on Huh-7, “Dose-dependent effect”; in data set [5] it was “tde”; with HepG2 [6] it was “tde”; in [10], “Non-toxic”; in the data set on HepG2 [1] it was “Dose-dependent effect”. The compound also showed an IC50 in the data set on HepG2 [1] of 14.8 µM.

In turn, `COc1ccc2oc(=O)cc(CSC(=S)N(C)C)c2c1` returned an IC50 in the data set on HepG2 [1] of 60.4 µM.

Turning to `O=c1cc(CSC(=S)N2CCCC2)c2ccc3ccccc3c2o1`, half-maximal inhibition in the data set with HepG2 [1] (IC50) was put at 62.1 µM.

In the data set with HepG2 [1], `Cc1ccc2oc(=O)cc(CSC(=S)N(C)C)c2c1` yielded an IC50 of 65.5 µM.

In the case of `CN(C)C(=S)SCc1cc(=O)oc2ccc(F)cc12`, the 50% inhibitory concentration (IC50) in the data set with HepG2 [1] came to 58.6 µM.

In the data set with HepG2 [1], `COc1ccc2oc(=O)cc(CSC(=S)N3CCCC3)c2c1` gave an IC50 of 53.5 µM.

`COc1ccc2c(CSC(=S)N3CCCC3)cc(=O)oc2c1` had an IC50 with HepG2 [1] of 61.5 µM.

Turning to `CCOC(=O)Nc1ccc2c(CSC(=S)N(C)C)cc(=O)oc2c1`, in the data set on HepG2 [1], half-maximal inhibition (IC50) was put at 66.3 µM.

`O=c1cc(CSC(=S)N2CCCC2)c2cc(F)ccc2o1`: in the data set on HepG2 [1], the IC50 worked out at 66.7 µM.

`O=c1cc(CSC(=S)N2CCCC2)c2ccc(F)cc2o1` gave an IC50 in the data set on HepG2 [1] of 62.5 µM.

For the compound `COC(=O)Nc1ccc2c(CSC(=S)N(C)C)cc(=O)oc2c1`, the IC50 with HepG2 [1] was determined as 61.4 µM.

In the data set on HepG2 [1], `CN(C)C(=S)SCc1cc(=O)oc2c1ccc1ccccc12` showed an IC50 of 63.9 µM.

`O=c1cc(CSC(=S)N2CCCC2)c2ccc(Cl)cc2o1` yielded a 50% inhibitory concentration (IC50) in the data set on HepG2 [1] of 60.8 µM.
